Assay outcomes deposited in PubChem BioAssay by The Scripps Research Institute Molecular Screening Center.
HTRA1 inhibitor: inhibitors of human serine peptidase HTRA1. 340,000 compounds, 0.5% hits. inhibition, % at 5.96 µM. recombinant HTRA1, FP-rhodamine activity-based probe, fluorescence polarization. Q92743. AID 504803; in the data active = inhibition above about 36%
DAGLB inh: blocks human DAGLB lipase activity; Q8NCG7; HEK293T DAGLB membrane lysate, EnzChek fluorogenic substrate; inhibition, % at 5.17 µM; 340,000 compounds, 0.059% hits; AID 504411; in the data active = inhibition above about 34%
LEDGF integ inh: blocks HIV-1 LEDGF/p75-dependent DNA integration; inhibition, % at 3.7 µM; AID 743269; 370,000 compounds, 0.64% hits; TR-FRET IN-LEDGF/p75 DNA integration, Eu/Cy5;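 active = inhibition above the screen-wide mean plus 3 SD, cut at about 13% in these data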;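 also: signal is the Cy5 over europium emission ratio at 671 and 618 nm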
PRMT1 FP inh: PRMT1 (human) inhibition, primary screen. Q99873. recombinant PRMT1, activity-based probe fluorescence polarization. inhibition, % at 2.79 µM. 370,000 compounds, 1.3% hits. AID 652257;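 active = inhibition above about 21% made by adding two undisclosed values, limit read from the data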
Target sequence (Q99873 whole entry, looked up): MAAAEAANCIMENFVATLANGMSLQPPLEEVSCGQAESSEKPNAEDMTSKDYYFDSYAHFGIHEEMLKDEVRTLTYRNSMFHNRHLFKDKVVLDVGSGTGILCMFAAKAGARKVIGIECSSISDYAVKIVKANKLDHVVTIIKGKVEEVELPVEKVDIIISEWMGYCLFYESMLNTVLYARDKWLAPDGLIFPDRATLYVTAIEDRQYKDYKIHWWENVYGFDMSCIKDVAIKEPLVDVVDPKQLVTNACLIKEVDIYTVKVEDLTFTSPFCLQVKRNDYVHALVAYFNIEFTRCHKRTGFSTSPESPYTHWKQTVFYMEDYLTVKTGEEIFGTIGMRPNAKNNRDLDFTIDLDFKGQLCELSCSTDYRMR
ABHD4 inh: ABHD4 (mouse) inhibition, primary FP screen | Q8VD66 | purified mABHD4, FP-Rh probe fluorescence polarization | inhibition, % at 8.92 µM | 370,000 compounds, 0.54% hits;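 active = inhibition exceeding the mean over every tested compound plus 3 SD, cut at about 30% in these data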
Target sequence (Q8VD66 whole entry, looked up): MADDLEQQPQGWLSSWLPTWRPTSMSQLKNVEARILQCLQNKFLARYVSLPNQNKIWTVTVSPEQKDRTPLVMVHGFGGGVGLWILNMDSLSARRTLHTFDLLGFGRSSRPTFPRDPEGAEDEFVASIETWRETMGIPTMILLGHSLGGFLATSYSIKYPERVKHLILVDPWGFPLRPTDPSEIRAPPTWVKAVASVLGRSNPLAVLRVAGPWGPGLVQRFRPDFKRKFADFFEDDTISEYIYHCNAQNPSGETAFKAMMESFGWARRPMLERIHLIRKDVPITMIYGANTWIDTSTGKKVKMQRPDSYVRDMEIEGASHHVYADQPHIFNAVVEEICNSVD
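Doses – 8.92 µM, single dose · Material – wild-type mouse ABHD4 protein · Replication – single well per compound (singlicate) · Measure – percent inhibition of probe binding, normalized to plate controls · Schedule – 45 min compound pre-incubation plus 60 min probe step, 25 °C · Detection – fluorescence polarization with parallel and perpendicular emission, 525/598 nm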
rCAG binder: r(CAG) repeat RNA binding | TO-PRO-1 dye displacement fluorescence | inhibition, % at 3 µM | 370,000 compounds, 1.3% hits | AID 651821;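 active = inhibition above the plate cutoff, the mean of all test compounds on that plate plus 3 SD, cut at about 35% in these data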;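 also: higher means more dye released from RNA so lower well fluorescence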
rCAG bind conf: r(CAG) RNA repeat binding, confirmation; shares compounds with rCAG binder; TO-PRO-1 dye displacement fluorescence; inhibition, % at 3 µM; 4,300 compounds, 70% hits; AID 652065;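 active = inhibition above a per-plate cutoff, the mean inhibition of sample wells plus 3 SD, cut at about 35% in these data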;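 also: loss of TO-PRO-1 fluorescence as compound displaces dye from 1x1 AA loop RNA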
DNA CAG counter: disrupts DNA CAG TO-PRO-1 complex, flagging rCAG hits; shares compounds with rCAG binder; d(CAG) DNA oligo TO-PRO-1 dye displacement, fluorescence; inhibition, % at 3 µM; 4,300 compounds, 94% hits; AID 652068;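 active = inhibition above its plate's cutoff, the mean test-well inhibition plus 3 SD, cut at about 4.8% in these data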;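 also: hits displace the dye from DNA and so lower well fluorescence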
DNA CAG DR: DNA CAG dye complex inhibition, dose response counter-screen; shares compounds with rCAG binder; DNA CAG/GTC duplex TO-PRO-1 dye displacement fluorescence; IC50, µM; 250 compounds, 20% hits; in the data active = IC50 below about 10 µM
Of the large screens only hits and unclear results are named; the others gave an inactive call (follow-up assays come after a bar, where shown). Shown are actives, neighbours in structure and some others; about 3.2% of the full set was active somewhere.

Cc1cc(NS(=O)(=O)c2ccc(NC(=O)COc3ccc(Cl)cc3Cl)cc2)no1	rCAG binder 55.0 | rCAG bind conf 41.8 | DNA CAG counter 12.1
Cc1cc(NS(=O)(=O)c2ccc(NC(=O)c3ccc(Cl)cc3Cl)cc2)no1	none
O=C(c1ccco1)N1CCN(C(=O)c2cc(-c3ccncc3)nc3ccc(Br)cc23)CC1	none
Cc1noc(NS(=O)(=O)c2ccc(NC(=O)c3cccc(S(=O)(=O)Nc4ccccc4F)c3)cc2)c1C	rCAG binder 35 | rCAG bind conf inactive | DNA CAG counter 7.8
Cc1cc(NS(=O)(=O)c2ccc(NC(=O)Nc3cccc(C(F)(F)F)c3)cc2)no1	rCAG binder 49.5 | rCAG bind conf 52.7 | DNA CAG counter 19.9
COc1ccc(-c2cc(=O)oc3c(C)c(OCC(=O)N[C@@H](Cc4ccc(O)cc4)C(=O)O)ccc23)cc1	rCAG binder 47 | rCAG bind conf 46 | DNA CAG counter 13
O=C(CCN1C(=O)/C(=C\c2ccccc2F)SC1=S)Nc1ccc(C(=O)O)c(O)c1	rCAG binder 93.9 | rCAG bind conf 83.8 | DNA CAG counter 60.2
Cc1ccc(C(=O)Nc2nnc(NC(=S)Nc3ccccc3)s2)cc1	rCAG binder 69.8 | rCAG bind conf 39.3 | DNA CAG counter 30.2
CC(C(=O)NCCS(=O)(=O)c1ccc(Br)cc1)S(=O)(=O)c1ccc(Cl)cc1 (stereo unspecified)	none
Cc1cc(NS(=O)(=O)c2ccc(NC(=O)COc3ccccc3C(C)(C)C)cc2)no1	rCAG binder 71.5 | rCAG bind conf 58.1 | DNA CAG counter 24.7
NS(=O)(=O)c1cc(C(=O)NC2CCSc3ccccc32)ccc1Cl (stereo unspecified)	LEDGF integ inh 60, rCAG binder 80 | rCAG bind conf 81 | DNA CAG counter 49
O=C(CCN1CCN(c2ccc(F)cc2)CC1)Nc1ccccc1F	none
CCc1nnc(NS(=O)(=O)c2ccc(NC(=S)NC(=O)c3ccc(OC)cc3)cc2)s1	rCAG binder 70 | rCAG bind conf 67 | DNA CAG counter 33
Cc1cc(C)nc(Nc2nc3ccccc3o2)n1	none
O=C(/C=C/c1ccccc1)c1ccccc1	none
COc1cc(C(=O)NCCc2ccccc2)ccc1OCC(=O)N1CCOCC1	none
C[C@@H]1N[C@H]2N(C1=O)c1ccccc1[C@@]21C[C@@H]2C(=O)N[C@](C)(O1)c1nc3ccccc3c(=O)n12	none (no result: HTRA1 inhibitor, DAGLB inh)
O=C(O)c1ccccc1OCc1ccccc1Br	none
CCc1nnc(NS(=O)(=O)c2ccc(NC(=O)c3cccc(Br)c3)cc2)s1	rCAG binder 73 | rCAG bind conf 53 | DNA CAG counter 19
CCCC[C@@H]1C=C(C(=O)O)[C@H](c2ccc(Cl)c(Cl)c2)N1S(=O)(=O)c1ccc(C)cc1	rCAG binder 79.9 | rCAG bind conf 69.3 | DNA CAG counter 33.9
Cc1noc(/C=C/N(C)C)c1S(=O)(=O)N1CCC(C(=O)Nc2ccc(Cl)cc2)CC1	none
CCCCC[C@@H]1C=C(C(=O)O)[C@H](c2ccc(Cl)cc2)N1S(=O)(=O)c1ccc(C)cc1	rCAG binder 79.0 | rCAG bind conf 64.4 | DNA CAG counter 28.0
CCCCCCCCn1cc(C(C)=O)c(=O)[nH]c1=O	none
CCc1ccc(C(=O)/C=C/c2ccc([N+](=O)[O-])o2)cc1	rCAG binder 38 | rCAG bind conf inactive | DNA CAG counter 11
CCCSc1nc(O)c(C(c2ccc(OC)c(O)c2)c2c(O)nc(SCCC)n(C)c2=O)c(=O)n1C	rCAG binder 46 | rCAG bind conf 40 | DNA CAG counter 13
O=C(CSc1ccccc1C(=O)O)Nc1ccc2c(c1)OCO2	none
Cc1ccc2nc(-c3ccc(NC(=O)CSc4nccc(=O)[nH]4)cc3)sc2c1	rCAG binder 40 | rCAG bind conf 71 | DNA CAG counter 33 | DNA CAG DR inactive
Cc1onc(-c2ccccc2)c1C(=O)NC(=S)NNC(=O)c1cc(-c2ccc(F)cc2)n[nH]1	rCAG binder 67.8 | rCAG bind conf 71.3 | DNA CAG counter 30.9 | DNA CAG DR inactive
COc1cc(C(=O)Nc2ccc(S(=O)(=O)Nc3cc(C)on3)cc2)cc(OC)c1OC	none
CCCn1c(N)c(N2CCCCC2)c(=O)n(CC(=O)Nc2ccc(OC(F)(F)F)cc2)c1=O	rCAG binder 37 | rCAG bind conf inactive | DNA CAG counter inactive
Cc1ccc(S(=O)(=O)Oc2ccccc2/C=C2\SC(=O)NC2=O)cc1	rCAG binder 42 | rCAG bind conf inactive | DNA CAG counter 7.4
O=C(CN(c1cccc(Br)c1)S(=O)(=O)c1ccccc1)N/N=C/c1cc([N+](=O)[O-])ccc1O	rCAG binder 77.4 (no result: HTRA1 inhibitor, DAGLB inh) | rCAG bind conf 88.7 | DNA CAG counter 61.7
C#CCNC(=O)C[C@@H]1C(=O)N2CCCC3=C2[C@@]1(C(=O)OCC)CCC3	rCAG binder 35 (no result: HTRA1 inhibitor, DAGLB inh) | rCAG bind conf inactive | DNA CAG counter inactive
O=C(O)C1=CC[C@@H](c2ccc(Cl)cc2)N(S(=O)(=O)c2ccc(Cl)cc2)[C@H]1c1ccc(Br)cc1	rCAG binder 85 | rCAG bind conf 88 | DNA CAG counter 58
O=C(NNC(=S)NCCc1ccccc1)c1ccc(Br)s1	rCAG binder 54 | rCAG bind conf 47 | DNA CAG counter 14 | DNA CAG DR inactive
Cc1ccc(C(=O)CSc2cc(C)[nH]c(=O)n2)cc1	none
CC(=O)Nc1ccc2c(c1)C(=Nc1ccccc1)c1ccccc1-2	none
COC(=O)NNC(=O)c1ccc(Cl)cc1Cl	none
COc1ccc([C@@H]2CC=C(C(=O)O)[C@H](c3ccc(Br)cc3)N2S(=O)(=O)c2ccccc2C)cc1	rCAG binder 77 | rCAG bind conf 75 | DNA CAG counter 40
COc1ccccc1CC(=O)NNS(=O)(=O)c1cccc([N+](=O)[O-])c1	none
CCCCCCCCCCCC(=O)NC(Cc1ccc(OC)c([N+](=O)[O-])c1)C(=O)O (stereo unspecified)	rCAG binder 44.2 | rCAG bind conf 42.8 | DNA CAG counter 9.2
Cc1cc(/C=C2\SC(=S)NC2=O)c(C)n1-c1ccccc1	rCAG binder 48 (no result: HTRA1 inhibitor, DAGLB inh) | rCAG bind conf 36 | DNA CAG counter 16
